Results: ChEMBL document CHEMBL4411328, “Synthesis and Structural/Functional Characterization of Selective M14 Metallocarboxypeptidase Inhibitors Based on Phosphinic Pseudopeptide Scaffold: Implications on the Design of Specific Optical Probes” (J Med Chem, 2019)
The source made the active and inactive calls. No cut-off for these calls is given here.

Experiments:
HeLa [1] = assay: Cytotoxicity against human HeLa cells by fluorescence confocal microscopy; type: cell-based
[2] = target: Mast cell carboxypeptidase A (Homo sapiens) (UniProt P15088); assay: Binding affinity to CPA3 expressing human HeLa cells assessed as compound co-localization with CPA3 at 1 to 5 uM treated for 6 hrs followed by cell wash and measured by DAPI-staining based fluorescence confocal microscopy
Chain of Mast cell carboxypeptidase A (Homo sapiens) (P15088 whole entry): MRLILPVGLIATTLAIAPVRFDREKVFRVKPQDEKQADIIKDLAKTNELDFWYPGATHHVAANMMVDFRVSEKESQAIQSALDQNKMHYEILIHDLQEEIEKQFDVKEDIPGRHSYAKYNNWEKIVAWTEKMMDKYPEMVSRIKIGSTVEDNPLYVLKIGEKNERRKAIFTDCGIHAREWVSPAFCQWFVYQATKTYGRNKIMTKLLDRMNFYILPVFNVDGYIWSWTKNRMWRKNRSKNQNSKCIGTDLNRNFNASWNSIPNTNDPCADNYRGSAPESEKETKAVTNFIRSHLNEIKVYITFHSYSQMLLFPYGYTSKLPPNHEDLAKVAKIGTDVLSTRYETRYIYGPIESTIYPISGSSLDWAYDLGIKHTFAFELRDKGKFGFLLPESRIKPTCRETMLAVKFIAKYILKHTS
Procedure, shortened: (§1)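 HeLa cells with cytoplasmic hCPA3 expression were treated 6 h with the fluorescent probe at 1 or 5 µM, washed, then imaged by fluorescence confocal microscopy for internalization and co-localization with CPA3.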

[3] = target: Neutrophil elastase (Homo sapiens) (UniProt P08246); assay: Inhibition of human neutrophil Elastase at 1 nM to 1 mM using succinyl-alanylalanyl-prolyl-valine-4-nitroanilide as substrate preincubated for 45 mins measured at 30 sec intervals for 15 mins by UV/vis-spectrophotometry
Chain of Neutrophil elastase (Homo sapiens) (P08246 whole entry): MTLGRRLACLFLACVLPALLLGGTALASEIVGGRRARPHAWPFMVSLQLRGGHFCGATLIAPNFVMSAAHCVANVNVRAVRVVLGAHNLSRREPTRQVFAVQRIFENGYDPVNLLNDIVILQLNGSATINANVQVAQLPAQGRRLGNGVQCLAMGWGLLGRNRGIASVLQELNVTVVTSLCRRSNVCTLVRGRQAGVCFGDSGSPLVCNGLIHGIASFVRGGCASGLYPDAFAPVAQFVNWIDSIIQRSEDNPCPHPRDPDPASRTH
Procedure, shortened: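 hNElastase 2.0x10-7 M, Suc-AAPVPNA 1.0x10-3 M, in 100 mM Tris-HCl pH 8.0, monitored at 414 nm. Preincubated with inhibitor 45 min at 37 °C before substrate; initial velocities from 30-sec reads over 15 min, triplicate.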

[4] = target: Carboxypeptidase B2 (Homo sapiens) (UniProt Q96IY4); assay: Inhibition of human TAFI at 1 nM to 1 mM using AAFA as substrate preincubated for 45 mins measured at 30 sec intervals for 15 mins by UV/vis-spectrophotometry
Chain of Carboxypeptidase B2 (Homo sapiens) (Q96IY4 whole entry): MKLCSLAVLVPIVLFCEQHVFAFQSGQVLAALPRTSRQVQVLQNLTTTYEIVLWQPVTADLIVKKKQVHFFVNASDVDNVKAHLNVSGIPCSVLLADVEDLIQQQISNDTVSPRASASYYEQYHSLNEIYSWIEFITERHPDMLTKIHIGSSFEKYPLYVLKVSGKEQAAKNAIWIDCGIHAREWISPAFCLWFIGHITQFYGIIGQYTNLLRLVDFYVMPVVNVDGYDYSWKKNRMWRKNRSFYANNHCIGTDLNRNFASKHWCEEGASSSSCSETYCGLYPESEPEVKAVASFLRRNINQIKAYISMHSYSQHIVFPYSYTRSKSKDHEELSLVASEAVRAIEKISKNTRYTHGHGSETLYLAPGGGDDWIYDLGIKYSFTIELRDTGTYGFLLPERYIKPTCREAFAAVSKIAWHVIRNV
Procedure, shortened: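 Absorbance at 355 nm. Preincubation 45 min at 37 °C with inhibitor before substrate addition. Initial velocities from 30-sec reads over 15 min; triplicates.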

[5] = target: Matrix metalloproteinase-9 (Homo sapiens, UniProt P14780); assay: Inhibition of human MMP9 using fluorogenic Mca-Pro-Leu-Gly-Leu-Dpa-Ala-Arg-NH2 peptide as substrate preincubated for 45 mins measured at 30 sec intervals for 15 mins by UV/vis-spectrophotometry
Chain of Matrix metalloproteinase-9 (P14780 whole entry): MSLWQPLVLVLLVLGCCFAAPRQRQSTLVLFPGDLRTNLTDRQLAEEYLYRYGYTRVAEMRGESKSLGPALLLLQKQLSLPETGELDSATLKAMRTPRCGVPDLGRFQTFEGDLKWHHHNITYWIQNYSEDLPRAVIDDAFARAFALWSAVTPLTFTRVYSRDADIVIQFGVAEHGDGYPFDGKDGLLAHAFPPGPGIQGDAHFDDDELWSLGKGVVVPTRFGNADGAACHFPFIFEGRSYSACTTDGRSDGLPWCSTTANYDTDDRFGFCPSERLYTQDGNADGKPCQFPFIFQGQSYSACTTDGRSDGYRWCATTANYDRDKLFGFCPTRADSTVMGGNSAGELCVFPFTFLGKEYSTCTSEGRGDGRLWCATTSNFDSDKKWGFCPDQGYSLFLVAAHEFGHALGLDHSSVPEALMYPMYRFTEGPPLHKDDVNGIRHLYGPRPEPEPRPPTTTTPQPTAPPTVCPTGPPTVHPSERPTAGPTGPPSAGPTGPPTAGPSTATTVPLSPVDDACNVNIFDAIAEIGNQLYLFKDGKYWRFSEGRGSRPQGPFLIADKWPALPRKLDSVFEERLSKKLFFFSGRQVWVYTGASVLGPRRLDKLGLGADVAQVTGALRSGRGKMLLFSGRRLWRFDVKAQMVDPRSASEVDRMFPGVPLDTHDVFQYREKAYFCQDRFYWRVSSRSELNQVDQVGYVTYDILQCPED
Procedure, shortened: (§2)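 MMPs at nanomolar level with fluorogenic Mca-Pro-Leu-Gly-Leu-Dpa-Ala-Arg-NH2 substrate in 50 mM Tris-HCl pH 6.8, 10 mM CaCl2. Enzyme, inhibitor and buffer preincubated 45 min at 37 °C, then substrate added; initial velocities from 30-sec reads over 15 min, in triplicate.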

[6] = target: Mast cell carboxypeptidase A (Rattus norvegicus, UniProt P21961); assay: Inhibition of rat CPA3 using AAFP as substrate preincubated for 45 mins measured at 30 sec intervals for 15 mins by UV/vis-spectrophotometry
Chain of Mast cell carboxypeptidase A (P21961 whole entry): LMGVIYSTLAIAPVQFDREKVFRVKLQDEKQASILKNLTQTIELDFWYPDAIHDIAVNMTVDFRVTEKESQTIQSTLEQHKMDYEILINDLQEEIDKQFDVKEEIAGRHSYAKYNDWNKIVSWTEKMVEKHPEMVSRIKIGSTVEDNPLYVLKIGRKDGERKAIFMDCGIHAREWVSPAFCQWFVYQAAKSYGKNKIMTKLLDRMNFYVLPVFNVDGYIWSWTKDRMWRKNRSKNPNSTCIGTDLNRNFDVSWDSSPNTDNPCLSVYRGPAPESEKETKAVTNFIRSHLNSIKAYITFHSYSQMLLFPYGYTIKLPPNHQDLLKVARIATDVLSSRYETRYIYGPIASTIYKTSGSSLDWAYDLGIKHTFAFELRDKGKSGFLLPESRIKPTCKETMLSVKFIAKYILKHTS
Procedure, shortened: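 Enzyme, inhibitor and buffer preincubated 45 min at 37 °C, then substrate added. Read at 355 nm every 30 sec for 15 min as initial velocities, in triplicate.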

[7] = target: Macrophage metalloelastase (Homo sapiens, UniProt P39900); assay: Inhibition of human MMP12 using fluorogenic Mca-Pro-Leu-Gly-Leu-Dpa-Ala-Arg-NH2 peptide as substrate preincubated for 45 mins measured at 30 sec intervals for 15 mins by UV/vis-spectrophotometry; procedure, shortened: as §2
Chain of Macrophage metalloelastase (P39900 whole entry): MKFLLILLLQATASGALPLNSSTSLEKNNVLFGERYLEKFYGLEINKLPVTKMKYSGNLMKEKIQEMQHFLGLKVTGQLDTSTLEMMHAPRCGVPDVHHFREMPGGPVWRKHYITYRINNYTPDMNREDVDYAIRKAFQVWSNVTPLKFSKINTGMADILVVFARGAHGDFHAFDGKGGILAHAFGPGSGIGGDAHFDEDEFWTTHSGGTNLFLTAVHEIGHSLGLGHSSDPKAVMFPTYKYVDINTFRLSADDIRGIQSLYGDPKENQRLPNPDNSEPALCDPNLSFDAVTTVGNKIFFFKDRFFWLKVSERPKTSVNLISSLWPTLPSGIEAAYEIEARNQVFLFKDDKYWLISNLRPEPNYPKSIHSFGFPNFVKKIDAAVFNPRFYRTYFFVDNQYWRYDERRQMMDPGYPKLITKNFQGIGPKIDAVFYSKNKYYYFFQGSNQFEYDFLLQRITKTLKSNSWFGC

[8] = target: Carboxypeptidase N catalytic chain (Homo sapiens) (UniProt P15169); assay: Inhibition of human CPN at 1 nM to 1 mM using N-(3-[2-furyl]acryloyl)-alanyl-lysine-OH as substrate preincubated for 45 mins measured at 30 sec intervals for 15 mins by UV/vis-spectrophotometry
Chain of Carboxypeptidase N catalytic chain (Homo sapiens) (P15169 whole entry): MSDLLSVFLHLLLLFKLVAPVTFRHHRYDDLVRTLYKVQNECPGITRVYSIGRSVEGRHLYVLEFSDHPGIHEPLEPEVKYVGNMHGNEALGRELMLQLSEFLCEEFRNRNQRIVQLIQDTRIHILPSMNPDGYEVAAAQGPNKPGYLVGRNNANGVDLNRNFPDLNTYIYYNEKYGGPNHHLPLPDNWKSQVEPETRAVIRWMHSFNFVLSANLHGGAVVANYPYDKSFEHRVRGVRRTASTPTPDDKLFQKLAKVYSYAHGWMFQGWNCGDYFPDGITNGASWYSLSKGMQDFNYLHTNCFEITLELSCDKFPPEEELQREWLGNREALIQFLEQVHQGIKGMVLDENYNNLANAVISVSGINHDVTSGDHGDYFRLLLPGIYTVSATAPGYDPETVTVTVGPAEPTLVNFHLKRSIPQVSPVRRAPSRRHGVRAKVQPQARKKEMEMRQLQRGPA
Procedure, shortened: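 hCPN at 2.0x10-9 M with 2.0x10-4 M FAAK substrate in 20 mM Tris-HCl pH 7.5, 100 mM NaCl, followed at 330 nm. Enzyme and inhibitor preincubated 45 min at 37 °C before substrate. Initial velocities read every 30 sec over 15 min, triplicate.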

Stromelysin-2 = Stromelysin-2 (Homo sapiens, UniProt P09238); assay: Inhibition of human MMP10 using fluorogenic Mca-Pro-Leu-Gly-Leu-Dpa-Ala-Arg-NH2 peptide as substrate preincubated for 45 mins measured at 30 sec intervals for 15 mins by UV/vis-spectrophotometry; procedure, shortened: as §2
Chain of Stromelysin-2 (P09238 whole entry): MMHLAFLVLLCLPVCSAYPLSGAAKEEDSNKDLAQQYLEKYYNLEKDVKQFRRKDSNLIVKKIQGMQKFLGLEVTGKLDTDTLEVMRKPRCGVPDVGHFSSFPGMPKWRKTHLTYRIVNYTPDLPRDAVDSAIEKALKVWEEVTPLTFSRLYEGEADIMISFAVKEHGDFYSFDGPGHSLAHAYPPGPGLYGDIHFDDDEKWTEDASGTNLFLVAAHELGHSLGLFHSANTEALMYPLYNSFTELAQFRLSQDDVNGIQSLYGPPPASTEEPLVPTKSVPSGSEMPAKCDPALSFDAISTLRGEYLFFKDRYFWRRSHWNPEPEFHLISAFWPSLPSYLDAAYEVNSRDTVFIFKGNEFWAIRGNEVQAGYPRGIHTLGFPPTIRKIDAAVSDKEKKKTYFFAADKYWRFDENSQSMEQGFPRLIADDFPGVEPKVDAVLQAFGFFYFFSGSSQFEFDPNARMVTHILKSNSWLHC

[9] = target: Cytosolic carboxypeptidase 1 (Homo sapiens) (UniProt Q9UPW5); assay: Inhibition of human CCP1 at 1 nM to mM using tubulin as substrate preincubated for 45 mins measured at 30 sec intervals for 15 mins by UV/vis-spectrophotometry
Chain of Cytosolic carboxypeptidase 1 (Homo sapiens) (Q9UPW5 whole entry): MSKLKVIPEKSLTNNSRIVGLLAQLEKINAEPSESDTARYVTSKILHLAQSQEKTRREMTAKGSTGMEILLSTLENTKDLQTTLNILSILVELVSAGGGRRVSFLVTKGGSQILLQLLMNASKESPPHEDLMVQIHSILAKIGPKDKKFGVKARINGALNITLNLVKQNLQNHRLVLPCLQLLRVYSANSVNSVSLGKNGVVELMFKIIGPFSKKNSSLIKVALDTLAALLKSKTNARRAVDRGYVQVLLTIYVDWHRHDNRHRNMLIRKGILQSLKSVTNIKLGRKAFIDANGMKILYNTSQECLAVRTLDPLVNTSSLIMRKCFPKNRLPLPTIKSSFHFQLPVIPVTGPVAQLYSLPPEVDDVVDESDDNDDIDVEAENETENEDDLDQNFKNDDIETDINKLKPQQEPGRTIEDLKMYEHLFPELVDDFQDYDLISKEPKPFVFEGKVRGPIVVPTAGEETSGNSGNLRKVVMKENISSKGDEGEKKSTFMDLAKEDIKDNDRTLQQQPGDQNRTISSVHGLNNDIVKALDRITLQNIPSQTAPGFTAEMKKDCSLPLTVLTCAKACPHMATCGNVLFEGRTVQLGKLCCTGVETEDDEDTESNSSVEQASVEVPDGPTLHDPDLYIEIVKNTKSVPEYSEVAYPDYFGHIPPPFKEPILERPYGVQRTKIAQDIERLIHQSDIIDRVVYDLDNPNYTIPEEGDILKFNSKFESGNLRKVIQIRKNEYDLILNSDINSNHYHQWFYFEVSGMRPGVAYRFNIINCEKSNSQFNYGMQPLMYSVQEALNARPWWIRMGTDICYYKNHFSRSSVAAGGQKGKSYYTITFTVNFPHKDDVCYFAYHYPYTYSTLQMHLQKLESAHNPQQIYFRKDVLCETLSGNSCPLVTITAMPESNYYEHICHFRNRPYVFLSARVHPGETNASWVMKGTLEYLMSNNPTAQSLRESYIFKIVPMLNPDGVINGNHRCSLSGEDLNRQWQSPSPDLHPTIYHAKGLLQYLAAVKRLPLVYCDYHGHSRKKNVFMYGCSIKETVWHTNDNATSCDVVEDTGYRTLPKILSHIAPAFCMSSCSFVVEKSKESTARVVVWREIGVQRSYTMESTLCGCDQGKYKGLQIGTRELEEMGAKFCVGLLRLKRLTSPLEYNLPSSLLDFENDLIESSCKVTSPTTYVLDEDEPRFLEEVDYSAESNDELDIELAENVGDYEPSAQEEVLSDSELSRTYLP
Procedure, shortened: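 hCCP1 or hCCP6 at 1.0x10-6 g with tubulin (12.5x10-5 g) as substrate in 20 mM Tris-HCl pH 7.5, 100 mM NaCl. Enzyme, inhibitor and buffer preincubated 45 min at 37 °C before substrate addition; run in triplicate.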

Collagenase 3 = Collagenase 3 (Homo sapiens, UniProt P45452); assay: Inhibition of human MMP13 using fluorogenic Mca-Pro-Leu-Gly-Leu-Dpa-Ala-Arg-NH2 peptide as substrate preincubated for 45 mins measured at 30 sec intervals for 15 mins by UV/vis-spectrophotometry; procedure, shortened: as §2
[10] = Drug uptake in CPA3 expressing human HeLa cells at 1 to 5 uM treated for 6 hrs followed by cell wash and measured by DAPI-staining based fluorescence confocal microscopy; type: ADME; procedure, shortened: as §1
HEK-293T [11] = assay: Cytotoxicity against HEK293T cells by fluorescence confocal microscopy; type: cell-based; settings: human
Homo sapiens = species on record: Homo sapiens; assay: Inhibition of pepsin (unknown origin) at 1 nM to 1 mM using H-Leu-Ser-p-nitro-Phe-Nle-Ala-Leu-OMe peptide as substrate preincubated for 45 mins measured at 30 sec intervals for 15 mins by UV/vis-spectrophotometry
Procedure, shortened: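 Pepsin 1.0x10-8 M with 2.0x10-4 M LSPNP substrate in 100 mM acetate pH 4.4, monitored at 310 nm. Inhibitor preincubated with enzyme 45 min at 37 °C; initial velocities over 15 min at 30-sec intervals; triplicate.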

HeLa [12] = assay: Cytotoxicity against human HeLa cells assessed as reduction in cell viability at 1 to 5 uM after 24 hrs by XTT assay; type: cell-based
Procedure, shortened: (§3)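 Cells were exposed to compound at 1 and 5 µM for 24h in culture, and viability was then read by the XTT assay.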

HEK-293T [13] = assay: Cytotoxicity against HEK293T cells assessed as reduction in cell viability at 1 to 5 uM after 24 hrs by XTT assay; type: cell-based; settings: human; procedure, shortened: as §3

Structure (SMILES)	Activity (HeLa [1])	Activity [2]	inhibition [3]	inhibition [4]	Ki [5] [nM]	Ki [6] [nM]	Ki [7] [nM]	inhibition [8]	Ki (Stromelysin-2) [nM]	inhibition [9]	Ki (Collagenase 3) [nM]	Drug uptake [10]	Activity (HEK-293T [11])	inhibition (Homo sapiens)	Activity (HeLa [12])	Activity (HEK-293T [13])
C[C@H](NC(=O)[C@H](Cc1ccc(O)cc1)NC(=O)COCCOCCNC(=O)CCOCCOCCOCCNC(=O)CCc1ccc(C(=C\C=C2\N(CCCCS(=O)(=O)O)c3ccc4c(S(=O)(=O)[O-])cc(S(=O)(=O)O)cc4c3C2(C)C)/C=C/C2=[N+](CCCCS(=O)(=O)O)c3ccc4c(S(=O)(=O)O)cc(S(=O)(=O)O)cc4c3C2(C)C)cc1)P(=O)(O)C[C@@H](CCc1ccccc1)C(=O)O	Non-Toxic	Active	inactive	inactive	2590	0.017	1340	inactive	983	inactive	562	Not Active	Non-Toxic	inactive		
CC(=O)N[C@@H](Cc1ccc(O)cc1)C(=O)N[C@@H](C)P(=O)(O)C[C@@H](CCc1ccccc1)C(=O)O															Non-Toxic	Non-Toxic
